Assay results published in ChEMBL document CHEMBL1629467, “Design and synthesis of novel tetrahydro-2H-Pyrano[3,2-c]pyridazin-3(6H)-one derivatives as potential anticancer agents” (Eur J Med Chem, 2010).

Tests used:
[1] = tested on: HCT-116; assay: Growth inhibition of human HCT116 cells after 48 hrs by sulforhodamine B assay; format: functional, cell-based; conditions: HCT-116, 48 h
Procedure, shortened: (§1)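 Cells were grown in RPMI-1640 with 10% FBS, penicillin, streptomycin and amphotericin B at 37 °C in 5% CO2, then treated for 48 h in triplicate wells. They were fixed with cold 50% TCA for 1 h at 4 °C, stained with 0.4% SRB in 1% acetic acid for 10 min at RT, and dissolved in 10 mM Tris (pH 10.5) before reading A570. Percent inhibition was calculated against untreated cells after blank subtraction. IC50 is the concentration giving a 50% reduction in net protein increase, reported as mean ± SEM from ≥3 independent runs.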

[2] = tested on: SK-N-SH; assay: Growth inhibition of human SK-N-SH cells after 48 hrs by sulforhodamine B assay; format: functional, cell-based; procedure, shortened: as §1
[3] = tested on: SK-BR-3; assay: Growth inhibition of human SK-BR-3 cells after 48 hrs by sulforhodamine B assay; format: functional, cell-based; conditions: SK-BR-3, 48 h; procedure, shortened: as §1
[4] = tested on: DU-145; assay: Growth inhibition of human DU145 cells after 48 hrs by sulforhodamine B assay; format: functional, cell-based; conditions: DU-145, 48 h; procedure, shortened: as §1
[5] = tested on: A549; assay: Growth inhibition of human A549 cells after 48 hrs by sulforhodamine B assay; format: functional, cell-based; conditions: A549, 48 h; procedure, shortened: as §1
[6] = tested on: SK-BR-3; assay: Selectivity ratio of IC50 for human SK-BR-3 cells to IC50 for human A549 cells; format: functional
[7] = tested on: SK-BR-3; assay: Selectivity ratio of IC50 for human SK-BR-3 cells to IC50 for human HCT116 cells; format: functional
[8] = tested on: SK-N-SH; assay: Selectivity ratio of IC50 for human SK-BR-3 cells to IC50 for human SK-N-SH cells; format: functional
[9] = tested on: SK-BR-3; assay: Selectivity ratio of IC50 for human SK-BR-3 cells to IC50 for human DU145 cells; format: functional
[10] = Growth inhibition of human MCF10A cells after 48 hrs by sulforhodamine B assay; format: cell-based; conditions: MCF-10A; procedure, shortened: as §1
[11] = tested on: SK-BR-3; assay: Selectivity for human SK-BR-3 cells over human MCF10A cells
[12] = Cytotoxicity against human MCF10A cells at 0.1 uM after 72 hrs by MTT assay; format: cell-based; conditions: mcf-10a
Procedure, shortened: (§2)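 Cells were plated in 96-well plates with medium and treated after 24 h with five test concentrations, each in triplicate, for 72 h. They were then washed with PBS, and fresh medium plus MTT (stock 3 mg/mL in PBS) was added for 4 h at 37 °C. Formazan was dissolved in DMSO for 30 min, absorbance was read, and the data were converted to % cell viability.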

[13] = Cytotoxicity against human MCF10A cells at 0.3 uM after 72 hrs by MTT assay; format: cell-based; conditions: mcf-10a; procedure, shortened: as §2
[14] = Cytotoxicity against human MCF10A cells at 1 uM after 72 hrs by MTT assay; format: cell-based; conditions: mcf-10a; procedure, shortened: as §2
[15] = Cytotoxicity against human MCF10A cells at 3 uM after 72 hrs by MTT assay; format: cell-based; conditions: mcf-10a; procedure, shortened: as §2
[16] = Cytotoxicity against human MCF10A cells at 10 uM after 72 hrs by MTT assay; format: cell-based; conditions: mcf-10a; procedure, shortened: as §2

| SMILES | IC50 [1] | IC50 [2] | IC50 [3] | IC50 [4] | IC50 [5] | Selectivity ratio [6] | Selectivity ratio [7] | Selectivity ratio [8] | Selectivity ratio [9] | IC50 [10] | Ratio [11] | Selectivity ratio [11] | Activity [12] | Activity [13] | Activity [14] | Activity [15] | Activity [16] |
| --- | --- | --- | --- | --- | --- | --- | --- | --- | --- | --- | --- | --- | --- | --- | --- | --- | --- |
| CO[C@@H]1CC=C2NN(c3ccc(C)cc3)C(=O)C[C@]2(C)O1 | 28.7 µM | 25.3 µM | 29.7 µM | 23.2 µM | 21.5 µM | – | – | – | – | – | – | – | – | – | – | – | – |
| CO[C@@H]1CC=C2NN(c3cc4ccccc4[nH]3)C(=O)C[C@]2(C)O1 | 18.3 µM | 19.5 µM | 4.1 µM | 14.4 µM | 3.92 µM | 5 | – | – | – | – | – | – | – | – | – | – | – |
| CO[C@@H]1CC=C2NN(c3cccnc3)C(=O)C[C@]2(C)O1 | 17.1 µM | 19 µM | 15.2 µM | 16.4 µM | 14.3 µM | – | – | – | – | – | – | – | – | – | – | – | – |
| CO[C@@H]1CC=C2NN(c3cc(Cl)cc(Cl)c3)C(=O)C[C@]2(C)O1 | 19.4 µM | 20.2 µM | 18.8 µM | 21.3 µM | 17.5 µM | – | – | – | – | – | – | – | – | – | – | – | – |
| CO[C@@H]1CC=C2NN(c3cncnc3)C(=O)C[C@]2(c2ccccc2)O1 | 9.13 µM | 8.2 µM | 5.3 µM | 7.33 µM | 5.2 µM | – | – | – | – | – | – | – | – | – | – | – | – |
| CO[C@@H]1CC=C2NN(c3ccc(C)cc3)C(=O)C[C@]2(c2ccccc2)O1 | 10.5 µM | 11.1 µM | 9.2 µM | 11.2 µM | 8.11 µM | – | – | – | – | – | – | – | – | – | – | – | – |
| CO[C@@H]1CC=C2NN(c3cncnc3)C(=O)C[C@]2(C)O1 | 15.1 µM | 16.6 µM | 3.4 µM | 17.1 µM | 4.1 µM | 5 | – | – | – | – | – | – | – | – | – | – | – |
| CO[C@@H]1CC=C2NN(c3cc4ccccc4[nH]3)C(=O)C[C@]2(c2ccncc2)O1 | 4.35 µM | 3.9 µM | 0.15 µM | 4.1 µM | 4.05 µM | 30 | 30 | 30 | 30 | > 55 µM | 290 | 290 | Non-toxic | Non-toxic | Non-toxic | Non-toxic | Non-toxic |
| CO[C@@H]1CC=C2NN(c3cc(Cl)cc(Cl)c3)C(=O)C[C@]2(c2ccncc2)O1 | 9.1 µM | 8.3 µM | 5.5 µM | 7.6 µM | 7.5 µM | – | – | – | – | – | – | – | – | – | – | – | – |
| CO[C@@H]1CC=C2NN(c3ccc(Cl)cc3)C(=O)C[C@]2(C)O1 | 35.7 µM | 31.7 µM | 28.7 µM | 24.2 µM | 25.5 µM | – | – | – | – | – | – | – | – | – | – | – | – |

The remaining compounds from weak to strong by IC50 [1], led by results:

| IC50 [1] | IC50 [2] | IC50 [3] | IC50 [4] | IC50 [5] | SMILES | Selectivity ratio [6] | Selectivity ratio [7] | Selectivity ratio [8] | Selectivity ratio [9] | IC50 [10] | Ratio [11] | Selectivity ratio [11] | Activity [12] | Activity [13] | Activity [14] | Activity [15] | Activity [16] |
| --- | --- | --- | --- | --- | --- | --- | --- | --- | --- | --- | --- | --- | --- | --- | --- | --- | --- |
| 24.3 µM | 23.7 µM | 5.7 µM | 22.2 µM | 6.15 µM | COc1cc(OC)cc(N2NC3=CC[C@@H](OC)O[C@@]3(C)CC2=O)c1 | 5 | – | – | – | – | – | – | – | – | – | – | – |
| 18.1 µM | 19.5 µM | 1.2 µM | 18.3 µM | 17.2 µM | COc1cc(OC)cc(N2NC3=CC[C@@H](OC)O[C@@]3(c3ccccc3)CC2=O)c1 | – | – | – | – | – | – | – | – | – | – | – | – |
| 16.2 µM | 17.4 µM | 17.6 µM | 16.1 µM | 14.1 µM | CO[C@@H]1CC=C2NN(c3cc(F)cc(Cl)c3)C(=O)C[C@]2(c2ccccc2)O1 | – | – | – | – | – | – | – | – | – | – | – | – |
| 11.3 µM | 10.4 µM | 8.4 µM | 10.1 µM | 7.1 µM | COc1ccc(N2NC3=CC[C@@H](OC)O[C@@]3(c3ccccc3)CC2=O)cc1 | – | – | – | – | – | – | – | – | – | – | – | – |
| 8.2 µM | 9.1 µM | 0.53 µM | 7.9 µM | 8.67 µM | CO[C@@H]1CC=C2NN(c3cc4ccccc4[nH]3)C(=O)C[C@]2(c2ccccc2)O1 | 20 | 20 | 20 | 20 | > 38 µM | – | – | – | – | – | – | – |
| 7.4 µM | 8.1 µM | 6.2 µM | 7.1 µM | 5.9 µM | CO[C@@H]1CC=C2NN(c3ccc(C)cc3)C(=O)C[C@]2(c2ccncc2)O1 | – | – | – | – | – | – | – | – | – | – | – | – |
| 6.5 µM | 6.4 µM | 0.21 µM | 5.9 µM | 6.22 µM | COc1cc(OC)cc(N2NC3=CC[C@@H](OC)O[C@@]3(c3ccncc3)CC2=O)c1 | 30 | 30 | 30 | 30 | > 51 µM | 290 | 290 | Non-toxic | Non-toxic | Non-toxic | Non-toxic | Non-toxic |
